# Measurements reported in ChEMBL document CHEMBL3124798, “Convenient one-pot synthesis, anti-mycobacterial and anticancer activities of novel benzoxepinoisoxazolones and pyrazolones” (Eur J Med Chem, 2014).
# Activity calls are given as the source filed them. No cut-off for these calls is given here.
# How the values were obtained:
# HeLa [1] = experiment: Induction of apoptosis in human HeLa cells assessed as activation of caspase-3 using Ac-DEVD-AMC as substrate at 10 to 25 uM after 48 hrs by fluorescence assay relative to control; type: functional
# Summary of the method: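 HeLa cells treated 48 h with compound or DMSO, then lysed in 50 mM HEPES, 5 mM CHAPS, 5 mM DTT, pH 7.5. Lysate incubated with Ac-DEVD-AMC in 20 mM HEPES pH 7.5, 0.1% CHAPS, 2 mM EDTA, 5 mM DTT for 2 h at 37 °C. AMC read at ex/em 380/460 nm and normalized to Bradford protein. Activity expressed as treated relative to mock-treated. Doxorubicin used as positive control.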
# [2] = tested on: Mycolicibacterium smegmatis; experiment: Antimycobacterial activity against Mycobacterium smegmatis MC2 155 ATCC 14468 after 32 hrs by broth microdilution method; type: functional
# Summary of the method: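 M. smegmatis MC² 155 grown overnight to mid-log in Middlebrook 7H9 (0.2% glycerol, 0.1% Tween-80, 10% ADS) at 37 °C, subcultured to OD600 ≈0.3, then diluted 1:1000 into 96-well plates. Final compound levels were […]. Incubated 32 h at 37 °C, turbidity read at OD600, triplicates. GI50 was derived from % growth inhibition. INH/rifampicin positive controls, DMSO and medium-only controls.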
# HeLa [3] = experiment: Ratio of IC50 for HEK293 cells to IC50 for human HeLa cells
# HeLa [4] = experiment: Cytotoxicity against human HeLa cells after 48 hrs by MTT assay; type: functional, cell-based
# Summary of the method: (§1)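 Cells taken from T75 flasks/90 mm dishes when sub-confluent, trypsinized and seeded at 5000–10000 cells/well according to doubling time. Test compounds added after 18 h at four concentrations, in triplicate wells. Incubation 48 h, then MTT (5 mg/mL) for 60 min at 37 °C and the bound dye solubilized. Percent growth taken against control wells. IC50 read from dose-response curves; three independent experiments, mean ± SD.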
# HEK293 = experiment: Cytotoxicity against HEK293 cells after 48 hrs by MTT assay; type: cell-based, Homo sapiens; summary of the method: as §1
# DU-145 = experiment: Cytotoxicity against human DU145 cells after 48 hrs by MTT assay; type: functional, cell-based; summary of the method: as §1
# A549 = experiment: Cytotoxicity against human A549 cells after 48 hrs by MTT assay; type: functional, cell-based; summary of the method: as §1
# HeLa [5] = experiment: Induction of apoptosis in human HeLa cells assessed as activation of caspase-9 using Ac-DEVD-AMC as substrate at 10 to 25 uM after 48 hrs by fluorescence assay relative to control; type: functional
# [6] = Homo sapiens, HeLa, 48 h, read-out: IC50
# [7] = Homo sapiens, HEK293, 48 h, read-out: IC50
# [8] = Homo sapiens, DU-145, 48 h, read-out: IC50
# [9] = Homo sapiens, A549, 48 h, read-out: IC50
Compound,fold change (FC) (HeLa [1]),GI50 [2],Ratio IC50 (HeLa [3]),IC50 (HeLa [4]; [6]) [µM],IC50 (HEK293; [7]) [µM],IC50 (DU-145; [8]) [µM],IC50 (A549; [9]) [µM],fold change (FC) (HeLa [5]),"GI50 ([2]; MC2 155 ATCC 14468, 32 h) [µg/mL]",IC50 (HeLa [4]; hela),IC50 (HEK293; hek293),IC50 (DU-145; du-145),IC50 (A549; a549)
COc1ccc2c(c1)C=C1C(=O)ON=C1CO2,<=40,inactive,4,10.1,47.7,33.6,46.5,20,,,,,
O=C1C2=Cc3ccccc3OCC2=NN1c1ccccc1,,,,,,,,,23.2,Not Active,Not Active,Not Active,Not Active
O=C1C2=Cc3cc(-c4ccccc4)ccc3OCC2=NN1c1ccc(Br)cc1,,inactive,,,,140,118,,,Not Active,Not Active,,
O=C1C2=Cc3cc(Br)ccc3OCC2=NN1c1ccc(Br)cc1,,inactive,,,,,,,,Not Active,Not Active,Not Active,Not Active
O=C1ON=C2COc3ccc(Br)cc3C=C12,<=40,,4,10.1,48.2,28.8,49.1,20,28.5,,,,
Cc1ccc(N2N=C3COc4ccccc4C=C3C2=O)cc1,,,,,,152,,,49.3,Not Active,Not Active,,Not Active
O=C1C2=Cc3ccccc3OCC2=NN1c1cccc(Cl)c1,,inactive,,,,,244,,,Not Active,Not Active,Not Active,
CO[C@H]1/C=C/O[C@@]2(C)Oc3c(C)c(O)c4c(O)c(c(/C=N/N5CCN(C)CC5)c(O)c4c3C2=O)NC(=O)/C(C)=C\C=C\[C@H](C)[C@H](O)[C@@H](C)[C@@H](O)[C@@H](C)[C@H](OC(C)=O)[C@@H]1C [RIFAMPIN],,,,,,,,,1.04,,,,
NNC(=O)c1ccncc1 [ISONIAZID],,,,,,,,,7.94,,,,
COc1cccc2c1C(=O)c1c(O)c3c(c(O)c1C2=O)C[C@@](O)(C(=O)CO)C[C@@H]3O[C@H]1C[C@H](N)[C@H](O)[C@H](C)O1 [DOXORUBICIN],,,,6.94,7.41,8.19,7.47,,,,,,
COc1ccc2c(c1)C=C1C(=O)N(c3ccc(C)cc3)N=C1CO2,,inactive,,129,138,117,199,,,,,,
COc1ccc(N2N=C3COc4ccccc4C=C3C2=O)cc1,,inactive,,166,,67.5,133,,,,Not Active,,
COc1ccc2c(c1)C=C1C(=O)N(c3ccc(Br)cc3)N=C1CO2,,inactive,,180,161,,33.3,,,,,Not Active,
Cc1ccccc1N1N=C2COc3ccccc3C=C2C1=O,,inactive,,109,154,63.9,,,,,,,Not Active
O=C1C2=Cc3ccccc3OCC2=NN1c1ccc(Br)cc1,,inactive,,,,117,,,,Not Active,Not Active,,Not Active
O=C1C2=Cc3cc(Br)ccc3OCC2=NN1c1ccccc1,,,,,,123,,,11.9,Not Active,Not Active,,Not Active
O=C1C2=Cc3ccccc3OCC2=NN1c1ccc(F)cc1,,,,,,,,,38.7,Not Active,Not Active,Not Active,Not Active
O=C1C2=Cc3cc(-c4ccccc4)ccc3OCC2=NN1c1ccccc1,,inactive,,,,,117,,,Not Active,Not Active,Not Active,
COc1ccc2c(c1)C=C1C(=O)N(c3ccccc3)N=C1CO2,,,,167,,,,,15.7,,Not Active,Not Active,Not Active
Cc1ccc(N2N=C3COc4ccc(Br)cc4C=C3C2=O)cc1,,,,,,,163,,42.4,Not Active,Not Active,Not Active,
O=C1C2=Cc3ccccc3OCC2=NN1c1cccc(F)c1,,inactive,,190,,97,179,,,,Not Active,,
O=C1C2=Cc3ccccc3OCC2=NN1c1ccc(Cl)cc1,,inactive,,,,89.4,215,,,Not Active,Not Active,,
Cc1ccc(N2N=C3COc4ccccc4C=C3C2=O)cc1C,,,,,,,84.3,,19.4,Not Active,Not Active,Not Active,
Cc1ccc(N2N=C3COc4ccc(-c5ccccc5)cc4C=C3C2=O)cc1,,,,185,149,78.2,,,34,,,,Not Active
O=C1ON=C2COc3ccc(-c4ccccc4)cc3C=C12,<=40,,4,9.03,39.2,28.9,29.7,20,9.1,,,,
O=C1ON=C2COc3ccccc3C=C12,,,,85,,84.8,,,21.4,,Not Active,,Not Active
Cc1cccc(N2N=C3COc4ccccc4C=C3C2=O)c1,,inactive,,,,,,,,Not Active,Not Active,Not Active,Not Active
